We go through 19 compounds from ChEMBL document CHEMBL1157660, “Synthesis and biological evaluation of 2',5'-dimethoxychalcone derivatives as microtubule-targeted anticancer agents” (Bioorg Med Chem, 2010).

The source made the active and inactive calls. The calls are words filed in the database; no cut-off is given here.

Assay [1] can be described thus: Cytotoxicity against human NTUB1 cells after 72 hrs by MTT assay. The format is functional, cell-based. The following applies: NTUB1, 72 h. The procedure, abridged: (§1)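 MTT assay: 1800 cells/well plated, overnight at 37 °C, then graded concentrations for 72 h at 37 °C. MTT added for 3 h, plates centrifuged, formazan dissolved in DMSO, absorbance read at 540 nm. Viability as percent of control; IC50 by median-effect analysis, mean ± SD. Cells grown in RPMI 1640 with 10% FBS.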
(Tetrazolium assays rely on reduction of a dye to a coloured formazan, in cell work by metabolically active cells.)

Assay [2] concerns PC-3. Put plainly: Cytotoxicity against human PC3 cells after 72 hrs by MTT assay. The class given is functional, cell-based. To be noted: PC-3, 72 h. An outline of the steps:
as §1

Assay [3] in a line: Cell cycle arrest in human NTUB1 cells assessed as accumulation at G2/M phase at 1 uM after 24 hrs by propidium iodide staining-based FACS analysis. The format is functional. An outline of the steps:
(§2)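 Cells (6×10^5 plated) treated 24 h; 20 µM cisplatin as reference, medium-only control. Harvested by trypsinization, PBS-washed, fixed overnight in ice-cold methanol at −20 °C. Stained 30 min at room temperature in PBS with 50 µg/mL propidium iodide plus 50 µg/mL RNase A. DNA content by FACScan flow cytometry; sub-G1 taken as apoptosis. Representative of three independent experiments.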
(In general: In flow cytometry, cells or beads pass a laser one at a time.)

The nature of assay [4]: Cell cycle arrest in human NTUB1 cells assessed as accumulation at S phase at 1 uM after 24 hrs by propidium iodide staining-based FACS analysis. The format is functional. The procedure, abridged: as §2
The nature of assay [5]: Cell cycle arrest in human NTUB1 cells assessed as accumulation at G1 phase at 1 uM after 24 hrs by propidium iodide staining-based FACS analysis. The format is functional. An outline of the steps:
as §2

Assay [6] can be described thus: Cell cycle arrest in human NTUB1 cells assessed as accumulation at sub-G1 phase at 1 uM after 24 hrs by propidium iodide staining-based FACS analysis. The class given is functional. An outline of the steps:
as §2

Assay [7] in a line: Cell cycle arrest in human NTUB1 cells assessed as accumulation at G2/M phase at 3 uM after 24 hrs by propidium iodide staining-based FACS analysis. The format is functional. The procedure, abridged:
as §2

Assay [8] is described as follows: Cell cycle arrest in human NTUB1 cells assessed as accumulation at S phase at 3 uM after 24 hrs by propidium iodide staining-based FACS analysis. The class given is functional. An outline of the steps: as §2
Assay [9] can be described thus: Cell cycle arrest in human NTUB1 cells assessed as accumulation at G1 phase at 3 uM after 24 hrs by propidium iodide staining-based FACS analysis. The format is functional. An outline of the steps: as §2
Assay [10] in a line: Cell cycle arrest in human NTUB1 cells assessed as accumulation at sub-G1 phase at 3 uM after 24 hrs by propidium iodide staining-based FACS analysis. The format is functional. An outline of the steps:
as §2

In assay [11] the test system is PC-3. Put plainly: Cell cycle arrest in human PC3 cells assessed as accumulation at G2/M phase at 1 uM after 24 hrs by propidium iodide staining-based FACS analysis. The class given is functional. An outline of the steps: as §2
In assay [12] the test system is PC-3. Kind of assay: Cell cycle arrest in human PC3 cells assessed as accumulation at S phase at 1 uM after 24 hrs by propidium iodide staining-based FACS analysis. The class given is functional. An outline of the steps:
as §2

In assay [13] the test system is PC-3. Kind of assay: Cell cycle arrest in human PC3 cells assessed as accumulation at G1 phase at 1 uM after 24 hrs by propidium iodide staining-based FACS analysis. The format is functional. An outline of the steps:
as §2

The subject of assay [14] is PC-3. Kind of assay: Cell cycle arrest in human PC3 cells assessed as accumulation at sub-G1 phase at 1 uM after 24 hrs by propidium iodide staining-based FACS analysis. The format is functional. The procedure, abridged: as §2
Assay [15] concerns PC-3. Kind of assay: Cell cycle arrest in human PC3 cells assessed as accumulation at G2/M phase at 3 uM after 24 hrs by propidium iodide staining-based FACS analysis. The class given is functional. The procedure, abridged:
as §2

Assay [16] concerns PC-3. Put plainly: Cell cycle arrest in human PC3 cells assessed as accumulation at S phase at 3 uM after 24 hrs by propidium iodide staining-based FACS analysis. The class given is functional. The procedure, abridged: as §2
Assay [17] concerns PC-3. Kind of assay: Cell cycle arrest in human PC3 cells assessed as accumulation at G1 phase at 3 uM after 24 hrs by propidium iodide staining-based FACS analysis. The class given is functional. An outline of the steps: as §2
For assay [18], the system named is PC-3. Put plainly: Cell cycle arrest in human PC3 cells assessed as accumulation at sub-G1 phase at 3 uM after 24 hrs by propidium iodide staining-based FACS analysis. The class given is functional. The procedure, abridged: as §2
For assay [19], the system named is NTUB1. Kind of assay: Inhibition of alpha-tubulin assembly in human NTUB1 cells at 0.3 to 1 uM after 24 hrs by DAPI staining-based microscopic analysis. The class given is cell-based. The procedure, abridged: (§3)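 NTUB1 cells seeded on serum-coated coverslips (10⁵ cells/well), incubated overnight, then treated 24 h. Fixed in 2% formaldehyde/PBS 20 min and permeabilized in cold methanol 3 min. Stained overnight with anti-α-tubulin primary, then rhodamine goat anti-rabbit secondary with 1 µg/mL DAPI for 1 h at room temperature. Mounted in 80% glycerol/PBS and examined by fluorescence microscopy; untreated medium control.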

The test system of assay [20] is NTUB1. Put plainly: Stabilization GDP-bound alpha-tubulin in human NTUB1 cells assessed as microtubule disassembly at 50 to 100 uM after 6 hrs by Western blot analysis. The class given is cell-based. An outline of the steps: (§4)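 NTUB1 cells (1×10^6 per dish) treated 6 h; 500 nM paclitaxel reference. Lysed in Tris-HCl pH 6.8 buffer with MgCl2, EGTA, 0.5% NP-40 and protease/phosphatase inhibitors. Centrifuged 15,000g, 10 min, 4 °C to separate soluble (supernatant) from polymerized (pellet) tubulin. Fractions run on 10% SDS-PAGE and immunoblotted for α-tubulin, β-actin as control, chemiluminescent detection.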
(In general: Immunoblotting shows a protein as a band on a membrane.)

For assay [21], the system named is NTUB1. Put plainly: Stabilization GDP-bound alpha-tubulin in human NTUB1 cells assessed as microtubule disassembly at 10 uM after 6 hrs by Western blot analysis. The class given is cell-based. An outline of the steps:
as §4

Assay [22] concerns NTUB1. Kind of assay: Stabilization GDP-bound alpha-tubulin in human NTUB1 cells assessed as microtubule disassembly at 500 nM after 6 hrs by Western blot analysis. The class given is cell-based. An outline of the steps:
as §4

Assay [23] has as its system NTUB1. Kind of assay: Inhibition of alpha-tubulin assembly in human NTUB1 cells at 10 to 100 uM after 6 hrs by Western blot analysis. The class given is cell-based. The procedure, abridged:
as §4

Assay [24] has as its system NTUB1. Put plainly: Antimitotic activity in human NTUB1 cells assessed as accumulation of mitotic arrest cells at 0.3 to 1 uM after 24 hrs by DAPI staining-based microscopic analysis. The class given is functional, cell-based. The procedure, abridged:
as §3

In assay [25] the test system is NTUB1. Kind of assay: Antimitotic activity in human NTUB1 cells assessed as appearance of rounded and dead cells at 0.3 to 3 uM after 24 hrs. The format is functional, cell-based. The procedure, abridged:
(§5)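 NTUB1 cells at 7×10^5 cells per 10 cm dish, treated 24 h; medium-only control. Cell rounding and death scored by light-microscopic morphology.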

In assay [26] the test system is NTUB1. Kind of assay: Inhibition of alpha-tubulin assembly in human NTUB1 cells at 10 nM after 24 hrs by DAPI staining-based microscopic analysis. The class given is cell-based. The procedure, abridged:
as §3

For assay [27], the system named is NTUB1. Put plainly: Antimitotic activity in human NTUB1 cells assessed as accumulation of mitotic arrest cells at 10 nM after 24 hrs by DAPI staining-based microscopic analysis. The format is functional, cell-based. An outline of the steps:
as §3

Assay [28] relates to NTUB1. Kind of assay: Antimitotic activity in human NTUB1 cells assessed as appearance of rounded and dead cells at 10 nM after 24 hrs. The class given is functional, cell-based. The procedure, abridged:
as §5

As usually defined, the IC50 is the concentration that gives 50% inhibition. Read a high IC50 as weaker potency in that assay. As for `COc1ccc(OC)c(C(=O)/C=C/c2ccc(C(=O)NC(C)C)cc2)c1`, the half-inhibitory concentration (IC50) in assay [1] came to 1.97 µM; in the assay on PC-3 [2], 1.58 µM. In addition, the Activity turned out to be 22.6% in assay [3]; 27.2% in assay [4]; 44.9% in assay [5]; 1.84% in assay [6]; 24.2% in assay [7]; 21.2% in [8]. Further, the Activity came out at 22.3% in assay [9]; 30.3% in assay [10]; 19.22% with PC-3 [11]; 25.83% with PC-3 [12]; 38.85% in the assay on PC-3 [13]; 9.25% with PC-3 [14]. Besides, the Activity in the assay on PC-3 [15] was determined as 25.43%; in the assay with PC-3 [16], 16.09%; with PC-3 [17], 36.73%; in the assay with PC-3 [18] it was 14.26%.
Turning to `CCOC(=O)c1ccc(/C=C/C(=O)c2cc(OC)ccc2OC)cc1`, the IC50 in assay [1] was 4.49 µM; in the assay with PC-3 [2], 5.7 µM.
Regarding `COc1ccc(OC)c(C(=O)/C=C/c2ccc(C(=O)N3CCCC3)cc2)c1`, the half-maximal inhibitory concentration (IC50) was 1.26 µM in assay [1] and 0.53 µM with PC-3 [2]. Further, the Activity in assay [3] is 20.4%; in [4] it was 28.8%; in assay [5], 46.6%; in assay [6], 2.16%; in assay [7], 18.3%; in assay [8], 11.3%. Moreover, the Activity in [9] amounted to 7.03%; in assay [10], 61%; in the assay with PC-3 [11], 14.02%; with PC-3 [12], 25.28%; in the assay on PC-3 [13], 45.81%; in the assay on PC-3 [14], 7.8%. For the same compound, the Activity in the assay with PC-3 [15] is 27.69%; in the assay with PC-3 [16] it was 21.83%; in the assay on PC-3 [17] it was 18.44%; in the assay with PC-3 [18], 24.45%; with NTUB1 [20], “Dose-dependent effect”. For the same compound, in the assay on NTUB1 [19], the inhibition entry is “Active”. The result in the assay on NTUB1 [21] was inactive. Also, the result in the assay with NTUB1 [22], with NTUB1 [24] and with NTUB1 [25] was Active. In addition, the inhibition entry with NTUB1 [23] was “inactive”.
With `COc1ccc(OC)c(C(=O)/C=C/c2ccc(C(=O)OCc3ccccc3)cc2)c1`, the IC50 in assay [1] was 13.3 µM; with PC-3 [2], 17.9 µM.
`COc1ccc(OC)c(C(=O)/C=C/c2ccc(C(=O)O)s2)c1` showed an IC50 in assay [1] greater than 50 µM.
For the compound `CCCOC(=O)c1ccc(/C=C/C(=O)c2cc(OC)ccc2OC)cc1`, the IC50 amounted to 6.01 µM in [1] and 26.9 µM in the assay with PC-3 [2].
Taken in the same sequence, the figures for `COc1ccc(OC)c(C(=O)/C=C/c2ccc(C(=O)O)cc2)c1` were 5.7 µM and 7.24 µM.
On the same counts, the results for `COc1ccc(OC)c(C(=O)/C=C/c2ccc(C(=O)N(C)C)cc2)c1` are 3.89 µM and 4.58 µM.
With `CC(=O)O[C@H]1C(=O)[C@@]2(C)[C@H]([C@H](OC(=O)c3ccccc3)[C@]3(O)C[C@H](OC(=O)[C@H](O)[C@@H](NC(=O)c4ccccc4)c4ccccc4)C(C)=C1C3(C)C)[C@]1(OC(C)=O)CO[C@@H]1C[C@@H]2O`, the inhibition entry in the assay on NTUB1 [26] was “inactive”. Moreover, the outcome with NTUB1 [27] and in the assay with NTUB1 [28] was Active.
Take `COc1ccc(OC)c(C(/C=C/c2ccc(C(=O)NC3CC3)cc2)=N/C2CC2)c1`: the concentration for half-maximal inhibition (IC50) came to 3.57 µM in assay [1] and 4.26 µM in the assay with PC-3 [2].
On the same counts, the results for `COc1ccc(OC)c(C(=O)/C=C/c2ccc(C(=O)OCC=C(C)C)cc2)c1` are 13.4 µM and greater than 50 µM.
On the same counts, the results for `COc1ccc(OC)c(C(=O)/C=C/c2ccc(C(=O)NC3CCCCC3)cc2)c1` are 2.25 µM and 6.3 µM.
Taken in the same sequence, the figures for `CNC(=O)c1ccc(/C=C/C(=O)c2cc(OC)ccc2OC)cc1` were 2.2 µM and 2.13 µM.
In the case of `COc1ccc(OC)c(C(=O)/C=C/c2ccc(C(=O)OC(C)C)cc2)c1`, the values for the IC50 (in assay [1]; in the assay with PC-3 [2]) were 4.42 µM and 6.74 µM, respectively.
Regarding `CCCNC(=O)c1ccc(/C=C/C(=O)c2cc(OC)ccc2OC)cc1`, the concentration for half-maximal inhibition (IC50) worked out at 2.26 µM in assay [1] and 1.5 µM in the assay on PC-3 [2].
On the same counts, the results for `CCN(CC)C(=O)c1ccc(/C=C/C(=O)c2cc(OC)ccc2OC)cc1` are 2.69 µM and 3.79 µM.
Consider `CCNC(=O)c1ccc(/C=C/C(=O)c2cc(OC)ccc2OC)cc1`, for which the IC50 in assay [1] was determined as 3.76 µM; with PC-3 [2] it was 4.18 µM.
Taken in the same sequence, the figures for `COc1ccc(OC)c(C(=O)/C=C/c2ccc(C(=O)N(C)CCO)cc2)c1` were 4.42 µM and 5.75 µM.
Taken in the same sequence, the figures for `COC(=O)c1ccc(/C=C/C(=O)c2cc(OC)ccc2OC)cc1` were 3.51 µM and 4.85 µM.
